Experimental data pooled from the literature.
Protocols differ between the studies behind these lines.
Si: Sucrase-isomaltase, intestinal (Si, Rattus norvegicus, UniProt P23739)
TYR: Tyrosinase (TYR, Homo sapiens, UniProt P14679)
NR3C1: Glucocorticoid receptor (NR3C1, Homo sapiens, UniProt P04150)

SMILES	target	assay	test system	setting	inhibition [%]
O=C(c1ccc(Cl)cc1)N(Cc1ccccc1)C1CCCCC1	Estrogen receptor (ESR1, Homo sapiens, UniProt P03372)	cell-free assay	–	10 µM	-2.9
CN(C)C1CCN(CC#Cc2nn(C3CCCC3)c3nc(NCc4ccccc4)ncc23)C1 (stereo not shown)	Leucine-rich repeat serine/threonine-protein kinase 2 (LRRK2, Homo sapiens, UniProt Q5S007)	enzyme activity, inhibitor, FRET	–	1 µM	0
O=C1OC[C@H]2OC(=O)c3cc(O)c(O)c(O)c3-c3c(O)c(O)c(O)c4c3C(=O)O[C@H]([C@H]3OC(=O)c5c-4c(O)c(O)c(O)c5[C@H]3O)[C@@H]2OC(=O)c2cc(O)c(O)c(O)c2-c2c1cc(O)c(O)c2O	Si	enzyme activity, inhibitor	–	100 µg/mL	48.3
CNC(=O)c1cc(Oc2ccc(NC(=O)Nc3ccc(Cl)c(C(F)(F)F)c3)cc2)ccn1	Mitogen-activated protein kinase 14 (MAPK14, Homo sapiens, UniProt Q16539, T106M)	enzyme activity, inhibitor	–	0.3 µM	59
Cc1ccc(C(C)C)cc1NC(=O)COC(=O)c1cc(O)cc(O)c1	TYR	enzyme activity, inhibitor	–	50 µg/mL	54.6
CCN(Cc1ccccc1C(F)(F)F)C(=O)C1CCN(S(=O)(=O)c2ccc3[nH]ncc3c2)CC1	NR3C1	ligand displacement, radioligand	–	10 µM	1
CNc1cc(Oc2cc(C(=O)Nc3cc(N4CCN(C)CC4)cc(C(F)(F)F)c3)ccc2C)ncn1	PAN2-PAN3 deadenylation complex subunit PAN3 (Homo sapiens, UniProt Q58A45)	target engagement in cells, inhibitor, chemoproteomics	Huh-7	1 µM	-39.3
O=c1c(O[C@@H]2O[C@@H](CO)[C@H](O)[C@H]2O)c(-c2ccc(O)c(O)c2)oc2cc(O)cc(O)c12	Si	enzyme activity, inhibitor	–	50 µg/mL	31.5
CC(CN(C)C)C(Oc1cccc2ccccc12)c1cccs1 (stereo not shown)	Norepinephrine transporter (Slc6a2, Rattus norvegicus, UniProt Q9WTR4)	ligand displacement, radioligand	–	10 µM, cell membranes	< 70
CS(=O)(=O)Nc1cccc(-c2csc(NC(=O)CSc3nc4nccnc4c(=O)n3CCc3ccccc3)n2)c1	Phosphatidylinositol 3-kinase catalytic subunit type 3 (PIK3C3, Homo sapiens, UniProt Q8NEB9)	enzyme activity, inhibitor	–	10 µM	9
COc1cc(Cl)c(C(=O)N[C@@H](CN[C@H]2CC[C@@H](N)CC2)Cc2ccc(C#N)cc2)cc1-c1ccc(CN[C@H](C)c2ccc(C)cc2)o1	P2Y purinoceptor 2 (P2RY2, Homo sapiens, UniProt P41231)	calcium signal, antagonist	–	10 µM	-25
O=C(c1ccc(F)cc1)N(Cc1ccccc1)C1CCCCC1	NR3C1	cell-free assay	–	10 µM	9
Cc1ccc(C(C)C)cc1NC(=O)COC(=O)/C=C/c1ccccc1	TYR	enzyme activity, inhibitor	–	50 µg/mL	82.3
COc1cc(-c2cc(-c3ccc(N4CCNCC4)cc3)cnc2C)cc(OC)c1OC	cAMP-dependent protein kinase catalytic subunit beta (PRKACB, Homo sapiens, UniProt P22694)	enzyme activity, inhibitor	–	0.1 µM	2
Cc1ccc(C(C)C)cc1NC(=O)COC(=O)c1ccc(O)cc1O	TYR	enzyme activity, inhibitor	–	50 µg/mL	66.7
Cc1ccc(Nc2nccc(N(C)c3ccc4c(C)n(C)nc4c3)n2)cc1S(N)(=O)=O	Abl2 (Mus musculus, UniProt Q4JIM5)	enzyme activity, inhibitor	–	0.3 µM	38
CCCNc1nc2ccccc2n1Cc1ccc(Cl)cc1	Alpha-2C adrenergic receptor (ADRA2C, Homo sapiens, UniProt P18825)	ligand displacement	–	10 µM	84.8
O=c1c(O[C@@H]2O[C@H](CO)[C@@H](O)[C@H](O)[C@H]2O)c(-c2ccc(O)c(O)c2)oc2cc(O)cc(O)c12	Si	enzyme activity, inhibitor	–	200 µg/mL	61.4
COc1cc(NC(C)=O)c(Cl)cc1C(=O)Nc1nccs1	NR3C1	cell-free assay	–	10 µM	11
